What was measured:
[1] = biological target: Bifunctional dihydrofolate reductase-thymidylate synthase (Leishmania major, UniProt P07382); test: Inhibition of dihydrofolate reductase (DHFR) from Leishmania major; conditions: read-out: Log 1/Ki (converted)
Leishmania major = test: Growth inhibition against Leishmania major promastigotes in culture; assay type: functional, organism-based; conditions: read-out: Log 1/EC50 (converted)
Procedure, shortened: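 Seeded at 5 × 10⁶ cells/mL with four to six inhibitor concentrations spanning the I50. Coulter-counted daily for 5 days or until out of log phase. EC50 = concentration halving growth rate versus drug-free medium, from log dose vs percent growth plot.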

Sequence of Bifunctional dihydrofolate reductase-thymidylate synthase (P07382 whole entry): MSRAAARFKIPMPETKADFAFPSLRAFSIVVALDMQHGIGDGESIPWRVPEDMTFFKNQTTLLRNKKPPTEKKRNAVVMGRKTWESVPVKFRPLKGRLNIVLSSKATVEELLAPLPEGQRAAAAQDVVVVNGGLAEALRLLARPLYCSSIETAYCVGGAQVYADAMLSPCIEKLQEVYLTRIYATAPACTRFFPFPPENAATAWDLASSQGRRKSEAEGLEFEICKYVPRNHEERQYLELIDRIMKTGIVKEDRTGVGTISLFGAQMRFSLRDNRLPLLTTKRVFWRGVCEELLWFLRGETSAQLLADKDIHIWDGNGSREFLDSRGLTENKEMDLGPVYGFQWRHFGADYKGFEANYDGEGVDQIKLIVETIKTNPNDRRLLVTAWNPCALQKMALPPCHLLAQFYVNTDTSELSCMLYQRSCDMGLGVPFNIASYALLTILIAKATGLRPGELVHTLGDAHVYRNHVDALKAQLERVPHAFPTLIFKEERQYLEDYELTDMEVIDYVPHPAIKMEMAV

SMILES | Ki [1] | EC50 (Leishmania major)
CCCCCCCCCOc1cccc(N2C(N)=NC(N)=NC2(C)C)c1 | 0.302 µM | 
CC1(C)N=C(N)N=C(N)N1c1cccc(C[Se]c2ccccc2)c1 | 0.275 µM | 
CC1(C)N=C(N)N=C(N)N1c1cccc(CNc2cc(C(N)=O)cc(C(N)=O)c2)c1 | 0.513 µM | 501 µM
CC1(C)N=C(N)N=C(N)N1c1cccc(CNc2ccc(Cl)cc2)c1 | 0.661 µM | 263 µM
CC1(C)N=C(N)N=C(N)N1c1cccc(COc2cccc3ccccc23)c1 | 0.0398 µM | 51.3 µM
CC1(C)N=C(N)N=C(N)N1c1cccc(COc2cccc(NC(N)=O)c2)c1 | 0.0912 µM | 
CC1(C)N=C(N)N=C(N)N1c1cccc(C(N)=O)c1 | 117 µM | 
CCCCCc1ccc(OCc2cccc(N3C(N)=NC(N)=NC3(C)C)c2)cc1 | 0.339 µM | 
CC1(C)N=C(N)N=C(N)N1c1cccc(CSc2ccccc2)c1 | 0.407 µM | 
CCCCCCOc1cccc(N2C(N)=NC(N)=NC2(C)C)c1 | 3.98 µM | 
CC1(C)N=C(N)N=C(N)N1c1cccc(SCc2ccc(Cl)cc2)c1 | 0.11 µM | 60.3 µM
CCCCCCCCCCCCc1cccc(N2C(N)=NC(N)=NC2(C)C)c1 | 0.0724 µM | 7.94 µM
CC1(C)N=C(N)N=C(N)N1c1cccc(CNc2ccc(S(N)(=O)=O)cc2)c1 | 0.759 µM | 
COc1cccc(N2C(N)=NC(N)=NC2(C)C)c1 | 22.9 µM | 
CC1(C)N=C(N)N=C(N)N1c1cccc(S(N)(=O)=O)c1 | 363 µM | 
CC1(C)N=C(N)N=C(N)N1c1cccc(C#N)c1 | 6.03 µM | 
CC1(C)N=C(N)N=C(N)N1c1cccc(O)c1 | 53.7 µM | 
CCCCCCCCCCCOc1cccc(N2C(N)=NC(N)=NC2(C)C)c1 | 0.977 µM | 
CC1(C)N=C(N)N=C(N)N1c1cccc(OCC23CC4CC(CC(C4)C2)C3)c1 | 3.09 µM | 
CCOc1cccc(N2C(N)=NC(N)=NC2(C)C)c1 | 38 µM | 
CCc1cccc(OCc2cccc(N3C(N)=NC(N)=NC3(C)C)c2)c1 | 0.126 µM | 
CC1(C)N=C(N)N=C(N)N1c1cccc(COc2cccc(C#N)c2)c1 | 0.178 µM | 
COc1cccc(OCc2cccc(N3C(N)=NC(N)=NC3(C)C)c2)c1 | 0.151 µM | 309 µM
CC1(C)N=C(N)N=C(N)N1c1cccc(COc2cccc(CO)c2)c1 | 0.646 µM | 
CC1(C)N=C(N)N=C(N)N1c1cccc(OCCCCOc2cccc(C(F)(F)F)c2)c1 | 0.0759 µM | 
CC(=O)c1cccc(N2C(N)=NC(N)=NC2(C)C)c1 | 39.8 µM | 
CC1(C)N=C(N)N=C(N)N1c1cccc(C(F)(F)F)c1 | 2.19 µM | 
CC1(C)N=C(N)N=C(N)N1c1cccc(OCc2ccccc2)c1 | 1.91 µM | 
CN(Cc1cnc2nc(N)nc(N)c2n1)c1ccc(C(=O)N[C@@H](CCC(=O)O)C(=O)O)cc1 [METHOTREXATE] |  | 1 µM

Now from value to compound, other results behind:

Ki [1] | SMILES | EC50 (Leishmania major)
0.174 µM | CC(C)c1cccc(OCc2cccc(N3C(N)=NC(N)=NC3(C)C)c2)c1 | 57.5 µM
0.017 µM | CC1(C)N=C(N)N=C(N)N1c1cccc(COc2cccc(-c3ccccc3)c2)c1 | 22.9 µM
0.427 µM | Cc1cccc(OCc2cccc(N3C(N)=NC(N)=NC3(C)C)c2)c1 | 219 µM
0.0209 µM | CCCCCCCCCc1cccc(N2C(N)=NC(N)=NC2(C)C)c1 | 8.51 µM
0.251 µM | CC1(C)N=C(N)N=C(N)N1c1cccc(OCCOc2cccc(C(F)(F)F)c2)c1 | 126 µM
0.0759 µM | CC(=O)Nc1cccc(OCc2cccc(N3C(N)=NC(N)=NC3(C)C)c2)c1 | 
10 µM | CC1(C)N=C(N)N=C(N)N1c1cccc([N+](=O)[O-])c1 | 
1.95 µM | CCc1cccc(N2C(N)=NC(N)=NC2(C)C)c1 | 
0.224 µM | CC1(C)N=C(N)N=C(N)N1c1cccc(SCc2ccccc2)c1 | 
42.7 µM | CC1(C)N=C(N)N=C(N)N1c1cccc(C(O)c2ccccc2)c1 (stereo not drawn) | 
5.75 µM | CC(C)(C)c1cccc(N2C(N)=NC(N)=NC2(C)C)c1 | 
112 µM | CCOC(=O)c1cccc(N2C(N)=NC(N)=NC2(C)C)c1 | 
0.0692 µM | CC1(C)N=C(N)N=C(N)N1c1cccc(COc2cc(Cl)c(Cl)cc2Cl)c1 | 25.1 µM
5.89 µM | CCCCCCCCCCCCCCOc1cccc(N2C(N)=NC(N)=NC2(C)C)c1 | 
0.224 µM | CC1(C)N=C(N)N=C(N)N1c1cccc(COc2cccc(Cl)c2)c1 | 
12.6 µM | CC1(C)N=C(N)N=C(N)N1c1ccccc1 | 
1.2 µM | CC1(C)N=C(N)N=C(N)N1c1cccc(Cl)c1 | 
